Source: ChEMBL document CHEMBL1150680, “Anti-inflammatory constituents and new pterocarpanoid of Crotalaria pallida” (J Nat Prod, 2003)

Assays:
N9 [1] = assay: Antiinflammatory activity in LPS/IFN-gamma-stimulated mouse N9 cells assessed as inhibition of nitric oxide production at 3 uM pretreated 1 hr before LPS/IFNgamma challenge relative to control; format: functional
Summary of the method: (§1)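 N9 murine microglial line in Iscove's modified DMEM with 5% heat-inactivated FCS, 8 × 10⁴ cells/well. Pretreated for 1 h at 37 °C with drug or DMSO (final ≤0.5%), then stimulated with LPS (10 ng/mL) plus IFN-γ (10 unit/mL) for 24 h. Medium nitrite was read by Griess reaction at 550 nm with a NaNO₂ standard. Mean ± SEM, n = 3.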

N9 [2] = assay: Toxicity in LPS/IFN-gamma-stimulated mouse N9 cells assessed as LDH release at 30 uM; format: cell-based; details: n9, 30 µM
Summary of the method: (§2)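 Cytotoxicity in LPS-stimulated RAW 264.7 or LPS/IFN-γ-stimulated N9 cultures, assessed by LDH release assay and trypan blue exclusion.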

[3] = Antiinflammatory activity in fMLP/cytochalasin B stimulated rat neutrophils assessed as beta-glucuronidase release at 10 uM preincubated for 10 mins measured 45 mins after fMLP/cytochalasin B challenge relative to control; format: functional, Neutrophil
Summary of the method: (§3)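 Rat blood neutrophils were isolated in EDTA by dextran sedimentation, Ficoll-Hypaque and hypotonic lysis, then suspended in HBSS at 1 × 10⁷ cells/mL. Preincubated 10 min at 37 °C with drug or DMSO (final ≤0.5%), then challenged with fMLP (1 μM)/cytochalasin B (5 μg/mL). After 45 min, supernatant lysozyme and β-glucuronidase were expressed as percent of the Triton X-100 total content.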

[4] = Antiinflammatory activity in fMLP/cytochalasin B stimulated rat neutrophils assessed as lysozyme release at 30 uM preincubated for 10 mins measured 45 mins after fMLP/cytochalasin B challenge relative to control; format: functional, Neutrophil; summary of the method: as §3
[5] = Antiinflammatory activity in fMLP/cytochalasin B stimulated rat neutrophils assessed as inhibition of lysozyme release at 10 uM preincubated for 10 mins measured 45 mins after fMLP/cytochalasin B challenge relative to control; format: functional; details: Neutrophil; summary of the method: as §3
[6] = Antiinflammatory activity in fMLP/cytochalasin B stimulated rat neutrophils assessed as lysozyme release at 10 uM preincubated for 10 mins measured 45 mins after fMLP/cytochalasin B challenge relative to control; format: functional, Neutrophil; summary of the method: as §3
[7] = Antiinflammatory activity in fMLP/cytochalasin B stimulated rat neutrophils assessed as beta-glucuronidase release at 30 uM preincubated for 10 mins measured 45 mins after fMLP/cytochalasin B challenge relative to control; format: functional, Neutrophil; summary of the method: as §3
RAW264.7 [8] = assay: Toxicity in LPS-stimulated mouse RAW264.7 cells assessed as LDH release at 30 uM; format: cell-based; details: raw264.7, 30 µM; summary of the method: as §2
RAW264.7 [9] = assay: Antiinflammatory activity in LPS-stimulated mouse RAW264.7 cells assessed as inhibition of nitric oxide production at 30 uM pretreated 1 hr before LPS challenge relative to control; format: functional
Summary of the method: (§4)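 RAW 264.7 mouse macrophage-like cells in DMEM with 10% FCS, plated at 2 × 10⁵ cells/well and adhered overnight. Pretreated with test drug or DMSO (final ≤0.5%) for 1 h at 37 °C, then stimulated with LPS (E. coli 0111:B4, 1 μg/mL) for 24 h. Nitrite in the medium was measured by Griess reaction (A550) against a NaNO₂ standard curve. Mean ± SEM, n = 3.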

N9 [10] = assay: Antiinflammatory activity in LPS-stimulated mouse N9 cells assessed as inhibition of nitric oxide production at 1 uM pretreated 1 hr before LPS challenge relative to control; format: functional; summary of the method: as §1
RAW264.7 [11] = assay: Antiinflammatory activity in LPS-stimulated mouse RAW264.7 cells assessed as inhibition of nitric oxide production at 3 uM pretreated 1 hr before LPS challenge relative to control; format: functional; summary of the method: as §4
RAW264.7 [12] = assay: Antiinflammatory activity in LPS-stimulated mouse RAW264.7 cells assessed as inhibition of nitric oxide production at 10 uM pretreated 1 hr before LPS challenge relative to control; format: functional; summary of the method: as §4
RAW264.7 [13] = assay: Antiinflammatory activity in LPS-stimulated mouse RAW264.7 cells assessed as inhibition of nitric oxide production pretreated 1 hr before LPS challenge; format: functional, cell-based; summary of the method: as §4
[14] = Antiinflammatory activity in fMLP/cytochalasin B stimulated rat neutrophils assessed as inhibition of beta-glucuronidase release at 10 uM preincubated for 10 mins measured 45 mins after fMLP/cytochalasin B challenge relative to control; format: functional, Neutrophil; design: Activity: scale not given: the % may be the effect or the level left; summary of the method: as §3
N9 [15] = assay: Antiinflammatory activity in LPS/IFN-gamma-stimulated mouse N9 cells assessed as inhibition of nitric oxide production at 10 uM pretreated 1 hr before LPS/IFNgamma challenge relative to control
[16] = Antiinflammatory activity in fMLP/cytochalasin B stimulated rat neutrophils assessed as inhibition of lysozyme release at 30 uM preincubated for 10 mins measured 45 mins after fMLP/cytochalasin B challenge relative to control; format: functional; details: Neutrophil; summary of the method: as §3
N9 [17] = assay: Antiinflammatory activity in LPS/IFN-gamma-stimulated mouse N9 cells assessed as inhibition of nitric oxide production pretreated 1 hr before LPS/IFNgamma challenge
[18] = Antiinflammatory activity in fMLP/cytochalasin B stimulated rat neutrophils assessed as inhibition of beta-glucuronidase release at 30 uM preincubated for 10 mins measured 45 mins after fMLP/cytochalasin B challenge relative to control; format: functional; details: Neutrophil, read-out: INH; summary of the method: as §3
[19] = Antiinflammatory activity in fMLP/cytochalasin B stimulated rat neutrophils assessed as inhibition of beta-glucuronidase release preincubated for 10 mins measured 45 mins after fMLP/cytochalasin B challenge; format: functional, cell-based; details: Neutrophil; summary of the method: as §3
[20] = Antiinflammatory activity in fMLP/cytochalasin B stimulated rat neutrophils assessed as beta-glucuronidase release at 3 ug/ml preincubated for 10 mins measured 45 mins after fMLP/cytochalasin B challenge relative to control; format: functional, Neutrophil; details: in the assay text read “3 uM” for “3 ug/ml”; summary of the method: as §3
[21] = Antiinflammatory activity in fMLP/cytochalasin B stimulated rat neutrophils assessed as lysozyme release at 3 ug/ml preincubated for 10 mins measured 45 mins after fMLP/cytochalasin B challenge relative to control; format: functional, Neutrophil; details: in the assay text read “3 uM” for “3 ug/ml”; summary of the method: as §3
[22] = Antiinflammatory activity in fMLP/cytochalasin B stimulated rat neutrophils assessed as beta-glucuronidase release at 1 ug/ml preincubated for 10 mins measured 45 mins after fMLP/cytochalasin B challenge relative to control; format: functional, Neutrophil; details: in the assay text read “1 uM” for “1 ug/ml”; summary of the method: as §3
[23] = Antiinflammatory activity in fMLP/cytochalasin B stimulated rat neutrophils assessed as inhibition of lysozyme release preincubated for 10 mins measured 45 mins after fMLP/cytochalasin B challenge; format: functional, cell-based; details: Neutrophil; summary of the method: as §3
[24] = Antiinflammatory activity in fMLP/cytochalasin B stimulated rat neutrophils assessed as inhibition of beta-glucuronidase release at 3 uM preincubated for 10 mins measured 45 mins after fMLP/cytochalasin B challenge relative to control; design: scale not given: the % may be the effect or the level left
[25] = Antiinflammatory activity in fMLP/cytochalasin B stimulated rat neutrophils assessed as inhibition of beta-glucuronidase release at 1 ug/ml preincubated for 10 mins measured 45 mins after fMLP/cytochalasin B challenge relative to control; format: functional, Neutrophil; design: scale not given: the % may be the effect or the level left; details: in the assay text read “1 uM” for “1 ug/ml”; summary of the method: as §3
[26] = Antiinflammatory activity in fMLP/cytochalasin B stimulated rat neutrophils assessed as lysozyme release at 1 ug/ml preincubated for 10 mins measured 45 mins after fMLP/cytochalasin B challenge relative to control; format: functional, Neutrophil; details: in the assay text read “1 uM” for “1 ug/ml”; summary of the method: as §3
[27] = Antiinflammatory activity in fMLP/cytochalasin B stimulated rat neutrophils assessed as inhibition of lysozyme release at 3 ug/ml preincubated for 10 mins measured 45 mins after fMLP/cytochalasin B challenge relative to control; format: functional; details: Neutrophil; summary of the method: as §3

For CC(=O)c1cc2c3c(ccc2o1)[C@@H]1COc2cc(O)ccc2[C@@H]1O3 [CROTAFURAN B], the inhibition at 3 µM (N9 [1]) was 29%, the Activity (N9 [2]) was “Toxic” and the Activity [3] was 37.7%. It also gave an Activity [4] of 55.1%, an inhibition at 10 µM [5] of -7.8% and an Activity [6] of 58.9%. For the same molecule, the Activity [7] was 35.3%, the Activity (RAW264.7 [8]) was “Toxic” and the inhibition at 30 µM (RAW264.7 [9]) was 64.4%. The inhibition at 1 µM (N9 [10]) was 4.2%, the inhibition at 3 µM (RAW264.7 [11]) was 3.2% and the inhibition at 10 µM (RAW264.7 [12]) was 25.6%. For the same molecule, the IC50 (RAW264.7 [13]) was 19 µM, the inhibition at 10 µM ([14]; Rattus norvegicus, Neutrophil) was -0.9% and the inhibition at 10 µM (N9 [15]) was 50.4%. The inhibition at 30 µM [16] was -0.4%, the IC50 (N9 [17]) was 9.4 µM and the inhibition at 30 µM [18] was 5.1%.

For CN1CCN(CCCN2c3ccccc3Sc3ccc(C(F)(F)F)cc32)CC1 [TRIFLUOPERAZINE], the IC50 [19] was 12.2 µM.

For C=C(C)c1cc2c3c(ccc2o1)[C@@H]1COc2cc(O)ccc2[C@@H]1O3 [CROTAFURAN A], the inhibition at 3 µM (N9 [1]) was 15.4%, the Activity (N9 [2]) was “Toxic” and the Activity [3] was 16.5%. It also gave an Activity [20] of 24.8%, an inhibition at 10 µM [5] of 56.2% and an Activity [6] of 23.6%. For the same molecule, the Activity [21] was 46.9%, the Activity (RAW264.7 [8]) was “Toxic” and the Activity [22] was 34.7%. For the same molecule, the inhibition at 30 µM (RAW264.7 [9]) was 59.5%, the IC50 [23] was 9.5 µM and the Activity [24] was 33.4%. It also gave an inhibition at 3 µM (RAW264.7 [11]) of -5.1%, an Activity [25] of 6.9% and an inhibition at 10 µM (RAW264.7 [12]) of 20.6%. For the same molecule, the IC50 (RAW264.7 [13]) was 23 µM, the Activity [14] was 55.8% and the Activity [26] was 54.2%. For the same molecule, the inhibition at 10 µM (N9 [15]) was 45.6%, the inhibition at 3 µg/mL [27] was 14% and the IC50 [19] was 7.8 µM.

CC(=N)NCc1cccc(CN)c1 [1400W] gave an IC50 (RAW264.7 [13]) of 2.3 µM and an IC50 (N9 [17]) of 3.6 µM.
